Measured values gathered from unrelated publications.
Protocols differ between the studies behind these lines.
RPS6KA3 N-terminal kinase domain: Ribosomal protein S6 kinase alpha-3, N-terminal kinase domain (RPS6KA3, Homo sapiens, UniProt P51812)
RPS6KA3: Ribosomal protein S6 kinase alpha-3 (RPS6KA3, Homo sapiens, UniProt P51812)

The remaining binding of `N#CC1(c2ccccn2)CCN(Cc2cc(C(=O)O)c(=O)n3ccccc23)CC1` is reported as 100% (Ribosomal protein S6 kinase alpha-3, C-terminal kinase domain (RPS6KA3, Homo sapiens, UniProt P51812); cell-free assay; competition with immobilised ligand; 1 µM).
The remaining binding of `Cc1nn(C)cc1-c1nc2c(N3CCN(Cc4ccc(Cl)cc4)CC3)c(Cl)cnc2[nH]1` is reported as 84% (RPS6KA3 N-terminal kinase domain; binding; competition with immobilised ligand; 1 µM).
`O=c1[nH]c2ccccc2n1C1CCN(Cc2ccc(-c3[nH]c4cc5ncnc5cc4nc3-c3ccccc3)cc2)CC1` gave a remaining signal of 96.6% (RPS6KA3; cell-free assay; 0.5 µM).
For `COc1cc(Nc2ncc(F)c(Nc3ccc4c(n3)NC(=O)C(C)(C)O4)n2)cc(OC)c1OC`, the inhibition was 88% (RPS6KA3 N-terminal kinase domain; binding; competition with immobilised ligand; 10 µM).
`CC(C)(C)c1cc(C=C(C#N)C#N)cc(Br)c1O` has a remaining activity of 92.2% (RPS6KA3; enzyme activity; inhibitor; 0.5 µM).
The inhibition of `Cn1cc(-c2cccc(N3CCc4c(sc5c4CC(C)(C)C5)C3=O)c2CO)cc(Nc2ccncn2)c1=O` is reported as 1% (RPS6KA3; enzyme activity; inhibitor; 1 µM).
For `Cn1cncc1[C@](O)(COc1ccc(C#N)cc1-c1ccc(OC(F)(F)F)cc1)c1ccc(C#N)cc1`, the remaining binding was 100% (RPS6KA3 N-terminal kinase domain; cell-free assay; competition with immobilised ligand; 1 µM).
`Cn1cc(-c2cc(F)cc(N3CCn4c(cc5c4CCCC5)C3=O)c2CO)cc(Nc2ccc(N3CCN(C4COC4)CC3)cn2)c1=O` gave an inhibition of 7% (RPS6KA3; enzyme activity; inhibitor; 0.1 µM).
For `Nc1ncc(-c2nc(N3CCOCC3)nc(N3CCOCC3)n2)c(C(F)F)n1`, the remaining binding was 59% (RPS6KA3 N-terminal kinase domain; binding; competition with immobilised ligand; 10 µM).
